pEC50, pIC50, pKi: −log10 of the molar value.
How the values were obtained:
[1] = target: T1, Lysophosphatidic acid receptor 1 (Homo sapiens, UniProt Q92633); assay: (§1) Inhibition of LPA-induced calcium transients in RH7777 rat hepatoma cells expressing LPA1 receptor; No effect; type: functional, cell-based
Outline: (§2)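 Fura-2 Ca2+ assay. RH7777 cells stably expressing LPA1, LPA2 or LPA3, or PC-3 cells (endogenous LPA1-3), seeded at 50000 cells/well on poly-D-lysine and grown overnight. Serum-starved in modified Krebs, pH 7.4, for 6-8 h (PC-3: 12 h), then Fura-2 AM loaded for 35 min. Compound added at 15 s; wells read 80-120 s. Transient taken as peak minus baseline 340/380 ratio. Antagonism: LPA 18:1 coapplied; highest concentration 30 μM.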

[2] = target: T2, Lysophosphatidic acid receptor 3 (Homo sapiens, UniProt Q9UBY5); assay: Binding affinity for Lysophosphatidic acid receptor 3 expressed in RH7777 rat hepatoma cells; type: cell-based; outline: as §2
T2 sequence (Q9UBY5 whole entry): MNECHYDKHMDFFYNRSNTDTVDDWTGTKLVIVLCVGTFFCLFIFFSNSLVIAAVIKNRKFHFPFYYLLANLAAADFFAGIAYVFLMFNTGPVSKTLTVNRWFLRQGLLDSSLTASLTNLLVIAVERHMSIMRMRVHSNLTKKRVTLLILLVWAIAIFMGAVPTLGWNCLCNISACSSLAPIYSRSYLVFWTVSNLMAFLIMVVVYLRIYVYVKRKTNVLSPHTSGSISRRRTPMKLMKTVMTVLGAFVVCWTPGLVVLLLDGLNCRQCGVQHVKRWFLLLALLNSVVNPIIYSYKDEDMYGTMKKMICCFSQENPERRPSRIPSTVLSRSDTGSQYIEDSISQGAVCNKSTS

[3] = target: T3, Lysophosphatidic acid receptor 2 (Homo sapiens, UniProt Q9HBW0); assay: Inhibition of LPA-induced calcium transients in RH7777 rat hepatoma cells expressing LPA2 receptor; No effect; type: functional, cell-based; outline: as §2
T3 sequence (Q9HBW0 whole entry): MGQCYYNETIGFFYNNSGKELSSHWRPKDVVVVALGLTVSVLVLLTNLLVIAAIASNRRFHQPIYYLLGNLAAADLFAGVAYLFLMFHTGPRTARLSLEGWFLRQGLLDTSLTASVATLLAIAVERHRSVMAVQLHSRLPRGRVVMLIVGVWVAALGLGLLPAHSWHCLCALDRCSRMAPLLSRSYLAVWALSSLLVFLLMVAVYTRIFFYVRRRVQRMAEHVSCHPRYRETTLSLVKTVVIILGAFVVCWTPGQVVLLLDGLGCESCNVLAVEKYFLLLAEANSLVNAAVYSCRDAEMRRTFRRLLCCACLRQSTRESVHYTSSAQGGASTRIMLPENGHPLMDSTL

[4] = target: T2, Lysophosphatidic acid receptor 3; assay: Inhibition of LPA-induced calcium transients in RH7777 rat hepatoma cells expressing LPA3 receptor; No effect; type: functional, cell-based; outline: as §2
[5] = target: T2, Lysophosphatidic acid receptor 3; assay: Inhibition of LPA-induced calcium transients in RH7777 rat hepatoma cells expressing LPA3 receptor; type: functional, cell-based; outline: as §2
[6] = target: T3, Lysophosphatidic acid receptor 2; assay: Inhibition of LPA-induced calcium transients in RH7777 rat hepatoma cells expressing LPA2 receptor; type: functional, cell-based
[7] = Binding affinity for Lysophosphatidic acid receptor in PC-3 cells; type: cell-based, Homo sapiens; outline: as §2
[8] = Inhibition of LPA-induced calcium transients in PC-3 cells; type: functional, cell-based, Homo sapiens; details: for pIC50: Homo sapiens, PC-3, read-out: IC50
Outline: (§3)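 PC-3 human prostate cancer cells, which express LPA1-3 endogenously, 50000 cells/well. Serum-starved 12 h in modified Krebs, loaded with Fura-2 AM, read in a FlexStation. Ca2+ transient = 340/380 ratio peak minus baseline. Agonism (Emax as % of maximal LPA 18:1 response) and inhibition of LPA-induced transients were measured.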

[9] = target: T1, Lysophosphatidic acid receptor 1; assay: as §1; type: functional, cell-based; remark: listed apart in the source
[10] = target: T1, Lysophosphatidic acid receptor 1; assay: Inhibition of LPA-induced calcium transients in RH7777 rat hepatoma cells expressing LPA1 receptor; type: functional, cell-based; outline: as §2
[11] = target: T1, Lysophosphatidic acid receptor 1; assay: Binding affinity for Lysophosphatidic acid receptor 1 expressed in RH7777 rat hepatoma cells; type: cell-based; outline: as §2
Homo sapiens [12] = organism: Homo sapiens; assay: Inhibitory concentration of compound (after 5 min of incubation) against LPA human platelets
Homo sapiens [13] = organism: Homo sapiens; assay: Maximal shape change of human platelets induced by the compound; type: functional
Outline: (§4)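 Washed human platelets, aspirin-treated and isolated with apyrase, at 4 × 10^5/μL in HEPES buffer pH 7.4, stirred at 37 °C. Lipids given as BSA complexes (4:1). Shape change read as the fall in light transmission in an aggregometer. […] Mean ± SD across different donors.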

Homo sapiens [14] = organism: Homo sapiens; assay: Concentration of compound (after 5 min of addition) that induce LPA expressed in human platelets; type: functional; outline: as §4
[15] = Percent maximal efficacy in PC-3 cells; type: functional, Homo sapiens; outline: as §3

T1 sequence (Q92633 whole entry): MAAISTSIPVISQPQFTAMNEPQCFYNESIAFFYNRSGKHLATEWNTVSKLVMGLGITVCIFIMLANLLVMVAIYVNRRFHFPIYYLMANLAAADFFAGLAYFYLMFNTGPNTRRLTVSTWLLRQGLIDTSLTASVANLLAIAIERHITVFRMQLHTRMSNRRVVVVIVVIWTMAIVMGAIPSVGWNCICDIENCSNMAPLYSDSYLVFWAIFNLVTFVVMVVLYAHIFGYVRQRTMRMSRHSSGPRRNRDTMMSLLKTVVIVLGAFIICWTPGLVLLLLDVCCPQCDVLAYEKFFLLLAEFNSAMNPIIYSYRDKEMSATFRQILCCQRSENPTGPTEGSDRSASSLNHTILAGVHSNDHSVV

EC50 [1]	pKi [2]	IC50 [3]	EC50 [4]	pIC50 [5]	SMILES	pKi [7]	pIC50 [8]	IC50 [9]	further results
Not Active	7.40	Not Active	Not Active	6.99	CC/C=C/CCCCCCCCCCOP(=O)(O)O	–	–	–	pEC50 [6]: 5.39
Not Active	6.92	Not Active	Not Active	6.42	CCCCCCCCCCOP(=O)(O)O [PHOSPHORIC ACID MONODECYL ESTER]	–	–	Not Active	–
Not Active	7.21	Not Active	Not Active	6.89	CCCCCCCCCCCCOP(=O)(O)O [PHOSPHORIC ACID MONODODECYL ESTER]	–	–	–	pIC50 [10]: 5.55; pKi [11]: 5.87; pIC50 (Homo sapiens [12]): 6.80; Emax (Homo sapiens [13]): 94%; pEC50 (Homo sapiens [14]): 6.60
Not Active	–	Not Active	Not Active	–	CCCCCCCCCCCCCCC(F)(F)P(=O)(O)O	–	–	–	–
Not Active	–	Not Active	Not Active	–	CCCCCCCC/C=C/CCCCCCCCOP(=O)(O)O	–	–	Not Active	EC50 [3]: Not Active; Emax [15]: 11%; IC50 [4]: Not Active
Not Active	6.52	Not Active	Not Active	6.18	CCCCCCCCCCCCP(=O)(O)O	5.90	5.58	Not Active	EC50 [3]: Not Active

Further lines, the compound ahead of its results:

SMILES	EC50 [1]	pKi [2]	IC50 [3]	EC50 [4]	pIC50 [5]	pKi [7]	pIC50 [8]	IC50 [9]	further results
CCCCCCCCCCCCOP(O)(O)=S [THIOPHOSPHORIC ACID DODECYL ESTER]	Not Active	–	Not Active	Not Active	–	5.89	5.55	Not Active	–
CCCCCCCCCCCCCCOP(O)(O)=S [THIOPHOSPHORIC ACID TETRADECYL ESTER]	Not Active	–	Not Active	Not Active	–	–	–	Not Active	EC50 [8]: Not Active; IC50 ([8]; pc-3): Not Active
CCCCCCCCCCP(=O)(O)O	Not Active	6.17	Not Active	Not Active	5.92	5.82	5.51	Not Active	EC50 [3]: Not Active
CCCC/C=C/CCCCCCCCOP(O)(O)=S	Not Active	7.85	Not Active	Not Active	7.55	6.40	6.03	Not Active	Emax [15]: 40%; pEC50 [6]: 6.32
CCCCCCCCCCCCCCCC(=O)OC[C@@H](O)COP(=O)(O)O	–	–	–	–	–	–	–	–	pIC50 (Homo sapiens [12]): 7.77; Emax (Homo sapiens [13]): 120%; pEC50 (Homo sapiens [14]): 8.00
CCCCCCCCCCOP(O)(O)=S [THIOPHOSPHORIC ACID DECYL ESTER]	Not Active	–	Not Active	Not Active	–	6.28	5.91	Not Active	–
C=CCCCCCCCCOP(=O)(O)O	Not Active	–	Not Active	Not Active	–	6.24	5.82	–	pIC50 [10]: < 5.00
CCCCCCCC/C=C/CCCCCCCC(=O)OCC(O)COP(=O)(O)O (centres undefined) [OLEOYL]	–	–	–	–	–	–	–	–	Emax (Homo sapiens [13]): 120%; pEC50 (Homo sapiens [14]): 8.05
CCCC/C=C/CCCCCCCCOP(=O)(O)O	Not Active	7.24	Not Active	Not Active	7.02	6.91	6.62	–	pEC50 [6]: 6.40
C=CCCCCCCCCOP(O)(O)=S	Not Active	–	Not Active	Not Active	–	6.27	6.00	Not Active	pEC50 [6]: < 5.00

— ChEMBL document CHEMBL1140336, “Synthesis, structure-activity relationships, and biological evaluation of fatty alcohol phosphates as lysophosphatidic acid receptor ligands, activators of PPARgamma, and inhibitors of autotaxin” (J Med Chem, 2005)
